Legend:
Mus musculus [1] = assay: Analgesic activity in tail flick test, subcutaneous administration; type: functional; settings: Mus musculus, Tail, sc; read-out: ED50
Method in brief: (§1)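 Mouse tail-flick test against a noxious heat stimulus (D'Amour–Smith method), with drug given by the stated route. […] Where no exact ED50 was obtained, the percentage of animals showing analgesia is reported.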

Mus musculus [2] = assay: Analgesic activity using PQW test, oral administration; type: functional; settings: Mus musculus, po; read-out: ED50
Method in brief: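 Oral drug in mice, followed by phenylbenzoquinone-induced writhing. Analgesia is scored as fewer abdominal contractions in a group of five animals than in a control group. ED50 is the dose that reduces contractions by 50%, estimated graphically by the Litchfield method. Otherwise the percentage of animals showing analgesia is given.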

Opioid receptor [3] = biological target: T1, Opioid receptor (Rattus norvegicus, UniProt P33533+P34975+P33535); assay: Inhibition of [3H]naloxone binding to rat brain membrane with 100 mM NaCl.
Opioid receptor [4] = biological target: T1, Opioid receptor; assay: Inhibition of [3H]-Naloxone binding to rat brain membrane without NaCl
Mus musculus [5] = assay: Analgesic activity in tail flick test, oral administration; type: functional; settings: Mus musculus, Tail, po; read-out: ED50; method in brief: as §1
Mus musculus [6] = assay: 5 HTP (5-hydroxytryptophan) antagonism in mouse 0.5 h after subcutaneous administration (0.03-0.1 dose range).; type: functional; settings: sc
Method in brief: (§2)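 Mice received drug sc over the stated dose range, then DL-5-hydroxytryptophan to induce head twitches. ED50 is the dose that cut the mean number of head twitches by 50% versus a saline-treated control group (N = 5-10). It was estimated graphically by the Litchfield method.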

[7] = biological target: T2, Serotonin (5-HT) receptor (Homo sapiens) (UniProt P30939+P41595+Q13639+P28222+P46098+P08908+P28221+P28223+P28335+P28566+P34969+P50406+P47898+A5X5Y0+O95264+Q70Z44+Q8WXA8); assay: Serotonin antagonism in guinea pig 0.5 hr after subcutaneous administration.; type: functional, organism-based; settings: Cavia porcellus; target entry is the homologue from another species
Method in brief: (§3)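 Guinea pigs were protected against a lethal serotonin dose, per the cited Roemer and Weidmann method. Test substance was given subcutaneously or orally, as named in each line. Protection was assessed at the stated interval after dosing (0.5, 6 or 24 h). ED50 (mg/kg) was estimated graphically by the Litchfield method.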

[8] = biological target: T2, Serotonin (5-HT) receptor (Homo sapiens); assay: Serotonin antagonism in guinea pig 0.5 hr after oral administration.; type: functional, organism-based; settings: Cavia porcellus; target entry is the homologue from another species; method in brief: as §3
[9] = biological target: T2, Serotonin (5-HT) receptor (Homo sapiens); assay: Serotonin antagonism in guinea pig 6 hr after oral administration.; type: functional, organism-based; settings: Cavia porcellus; target entry is the homologue from another species; method in brief: as §3
[10] = biological target: T2, Serotonin (5-HT) receptor (Homo sapiens); assay: Serotonin antagonism in guinea pig 24 hr after oral administration.; type: functional, organism-based; settings: Cavia porcellus; target entry is the homologue from another species; method in brief: as §3
[11] = biological target: T2, Serotonin (5-HT) receptor (Homo sapiens); assay: Serotonin antagonism in guinea pig 24 hr after subcutaneous administration.; type: functional, organism-based; settings: Cavia porcellus; target entry is the homologue from another species; method in brief: as §3
[12] = biological target: T2, Serotonin (5-HT) receptor (Homo sapiens); assay: Serotonin antagonism in guinea pig 6 h after subcutaneous administration.; type: functional, organism-based; settings: Cavia porcellus; target entry is the homologue from another species; method in brief: as §3
Mus musculus [13] = assay: 5 HTP (5-hydroxytryptophan) antagonism in mouse 0.5 hr after subcutaneous administration (0.003-0.1 dose range).; type: functional; settings: sc; method in brief: as §2

| SMILES | ED50 (Mus musculus [1]) | ED50 (Mus musculus [2]) | IC50 (Opioid receptor [3]) | IC50 (Opioid receptor [4]) | ED50 (Mus musculus [5]) | other results |
| --- | --- | --- | --- | --- | --- | --- |
| COc1ccccc1N(C)C(=O)C(C)C1(O)CCN(CCc2ccccc2Cl)CC1.O=C(O)/C=C\C(=O)O (centres undefined) | 0.68 mg/kg | 18 mg/kg | 51 nM | 3.3 nM | > 18 mg/kg | – |
| C=CCN(C(=O)C(C)C1(O)CCN(CCc2ccccc2Cl)CC1)C1CCCCC1.O=C(O)/C=C\C(=O)O (centres undefined) | 4 mg/kg | < 32 mg/kg | 20 nM | 2.4 nM | – | – |
| Br.COc1cccc(CCN2CCC(O)(C(C)C(=O)N(C)C3CCCCC3)CC2)c1 (centres undefined) | 18 mg/kg | > 18 mg/kg | – | – | – | – |
| CCCCC(C(=O)N(C)C1CCCCC1)C1(O)CCN(CCc2ccccc2Cl)CC1.O=C(O)/C=C/C(=O)O (centres undefined) | > 56 mg/kg | > 56 mg/kg | – | – | > 100 mg/kg | – |
| CC(C(=O)N(C)C1CCCCC1)C1(O)CCN(C)CC1.Cl (centres undefined) | > 56 mg/kg | > 56 mg/kg | – | – | > 100 mg/kg | – |
| CC(C(=O)N(C1CCCCC1)C1CCCCC1)C1(O)CCN(CCc2ccccc2Cl)CC1.Cl (centres undefined) | > 56 mg/kg | < 56 mg/kg | – | – | > 100 mg/kg | – |
| CCCCNC(=O)C(C)C1(O)CCN(CCc2ccccc2Cl)CC1 (centres undefined) | > 18 mg/kg | > 32 mg/kg | – | – | < 100 mg/kg | – |
| COc1ccccc1NC(=O)C(C)C1(O)CCN(CCc2ccccc2Cl)CC1.O=C(O)/C=C/C(=O)O (centres undefined) | > 18 mg/kg | 5.6 mg/kg | – | – | – | – |
| CCC(=O)OC1(C(C)C(=O)N(C)C2CCCCC2)CCN(CCc2ccccc2Cl)CC1 (centres undefined) | < 3.2 mg/kg | < 56 mg/kg | – | – | – | – |
| CCN(C(=O)C(C)C1(O)CCN(CCc2ccccc2Cl)CC1)c1ccccc1OC.O=C(O)/C=C/C(=O)O (centres undefined) | 0.07 mg/kg | 56 mg/kg | 6.3 nM | 0.94 nM | 4.9 mg/kg | ED50 (Mus musculus [6]): 0.07 mg/kg |
| CCOc1ccccc1N(CC)C(=O)C(C)C1(O)CCN(CCc2ccccc2Cl)CC1 (centres undefined) | 0.26 mg/kg | 1.8 mg/kg | 1.8 nM | 0.55 nM | 10 mg/kg | – |
| CN(C(=O)C1(C2(O)CCN(CCc3ccccc3Cl)CC2)CC1)C1CCCCC1.O=C(O)/C=C\C(=O)O | 10 mg/kg | > 56 mg/kg | – | – | – | – |
| CN(C(=O)CC1(O)CCN(CCc2ccccc2Cl)CC1)C1CCCCC1.Cl | > 3.2 mg/kg | > 18 mg/kg | – | – | < 56 mg/kg | – |
| CN(C(=O)C(C)(C)C1(O)CCN(CCc2ccccc2Cl)CC1)C1CCCCC1 [PIPRADIMADOL] | 21 mg/kg | 26 mg/kg | 825 nM | 550 nM | > 100 mg/kg | ED50 (Mus musculus [6]): 0.1 mg/kg; ED50 [7]: 0.055 mg/kg; ED50 [8]: 0.103 mg/kg; ED50 [9]: 0.14 mg/kg; ED50 [10]: 0.135 mg/kg; ED50 [11]: > 0.1 mg/kg; ED50 [12]: 0.05 mg/kg |
| CN1CCC(=C2c3ccccc3CCc3sccc32)CC1 [PIZOTYLINE] | – | – | – | – | – | ED50 (Mus musculus [13]): 0.015 mg/kg |
| C#CCN(C(=O)C(C)C1(O)CCN(CCc2ccccc2Cl)CC1)c1ccccc1OC.O=C(O)/C=C\C(=O)O (centres undefined) | 0.13 mg/kg | 0.56 mg/kg | 4.2 nM | 0.41 nM | 5.4 mg/kg | – |
| CN1CCC(=C2c3ccccc3C=Cc3ccccc32)CC1 [CYPROHEPTADINE] | – | – | – | – | – | ED50 (Mus musculus [13]): 0.015 mg/kg |
| CCCN(C(=O)C(C)C1(OC(=O)CC)CCN(CCc2ccccc2Cl)CC1)c1ccccc1OC.O=C(O)/C=C\C(=O)O (centres undefined) | 32 mg/kg | 1 mg/kg | – | – | 100 mg/kg | – |
| CC(C(=O)N(C)C1CCCCC1)C1(O)CCN(CCc2ccccc2Cl)CC1 (centres undefined) [PIPRAMADOL] | 3.8 mg/kg | 10 mg/kg | – | – | 100 mg/kg | – |
| CCN(C(=O)C(C)(C)C1(O)CCN(CCc2ccccc2Cl)CC1)c1ccccc1OC.O=C(O)/C=C/C(=O)O | > 56 mg/kg | > 18 mg/kg | 35 nM | 7.5 nM | > 100 mg/kg | – |
| CC(C(=O)N(C)C1CCCCC1)C1(O)CCN(CCc2ccccc2Cl)CC1 (stereo in doubt; 15) | – | – | – | – | – | ED50 [7]: 0.015 mg/kg; ED50 [8]: 0.01 mg/kg; ED50 [9]: 0.009 mg/kg; ED50 [10]: 0.045 mg/kg; ED50 [11]: 0.028 mg/kg; ED50 [12]: 0.007 mg/kg |

Reference: ChEMBL document CHEMBL1122480, “Synthesis and pharmacological studies of 4,4-disubstituted piperidines: a new class of compounds with potent analgesic properties” (J Med Chem, 1983)
